Data from ChEMBL document CHEMBL5303300, “EUbOPEN Chemogenomics Library - Multiplex” (2023).
Where “and” joins values, the source holds several entries; their conditions need not be identical. Equal entries are not always repeated.

System: U2OS
Assay: Multiplex assay against U2OS
Type: toxicity, cell-based
Conditions: human, number of replicates 2
How it was run: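 At seeding, live cells were stained with Hoechst33342, BioTracker Green Microtubule Cytoskeleton Dye, MitoTracker Red and Annexin V Alexa Fluor 680. After compound addition they were imaged on a CQ1 microscope at 37°C and 5% CO2, and CellPathfinder machine-learning gating sorted them into Hoechst high-intensity objects or normal cells, with normal cells further split into healthy, pyknosed or fragmented nuclei and pyknosed cells into mitotic or apoptotic. Tubulin, mitochondrial-mass and membrane-permeability phenotypes are given as per cents of cells with healthy nuclei.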

[1] = 12 h, 1 µM, compound concentration 1 uM
[2] = 12 h, 10 µM, compound concentration 10 uM
[3] = 24 h, 1 µM, compound concentration 1 uM
[4] = 24 h, 10 µM, compound concentration 10 uM
[5] = 48 h, 1 µM, compound concentration 1 uM
[6] = 48 h, 10 µM, compound concentration 10 uM

Cc1ccc(C(=O)Nc2cc(N3CCN(C)CC3)cc(C(F)(F)F)c2)cc1-n1cc(-c2cnn(C)c2C)nn1.Cl
Population Apoptotic (%) [1]: 25% and 60% | Population Healthy Nuclei (%) [1]: 70% and 79% | Population Hoechst High Intensity Objects (%) [1]: 0% | Population Membrane Permeable-Phenotype (%) [1]: 12% and 17% | Population Mitotic Cells (%) [1]: 75% and 39% | Population Normal (%) [1]: 100% | Population Pyknosed Nuclei (%) [1]: 8% and 17% | Population Tubulin-Different-Phenotype (%) [1]: 69% and 29% | Population Apoptotic (%) [2]: 60% and 83% | Population Healthy Nuclei (%) [2]: 69% and 51% | Population Hoechst High Intensity Objects (%) [2]: 0% | Population Membrane Permeable-Phenotype (%) [2]: 28% and 37% | Population Mitochondria Different-Phenotype (%) [2]: 42% and 62% | Population Mitotic Cells (%) [2]: 39% and 16% | Population Normal (%) [2]: 100% | Population Pyknosed Nuclei (%) [2]: 24% and 19% | Population Tubulin-Different-Phenotype (%) [2]: 86% and 87% | Population Apoptotic (%) [3]: 31% and 70% | Population Healthy Nuclei (%) [3]: 55% and 73% | Population Hoechst High Intensity Objects (%) [3]: 0% | Population Membrane Permeable-Phenotype (%) [3]: 0% and 9% | Population Mitotic Cells (%) [3]: 68% and 29% | Population Normal (%) [3]: 100% | Population Pyknosed Nuclei (%) [3]: 27% and 24% | Population Tubulin-Different-Phenotype (%) [3]: 68% and 44% | Total Cell Count [3]: 69 and 193 | Population Apoptotic (%) [4]: 85% | Population Fragmented Nuclei (%) [4]: 28% and 10% | Population Healthy Nuclei (%) [4]: 46% and 50% | Population Hoechst High Intensity Objects (%) [4]: 3% and 0% | Population Membrane Permeable-Phenotype (%) [4]: 23% and 42% | Population Mitochondria Different-Phenotype (%) [4]: 38% and 55% | Population Mitotic Cells (%) [4]: 14% | Population Normal (%) [4]: 96% and 99% | Population Pyknosed Nuclei (%) [4]: 25% and 38% | Population Tubulin-Different-Phenotype (%) [4]: 69% and 89% | Population Apoptotic (%) [5]: 69% and 75% | Population Fragmented Nuclei (%) [5]: 9% and 3% | Population Healthy Nuclei (%) [5]: 65% and 72% | Population Hoechst High Intensity Objects (%) [5]: 0% | Population Membrane Permeable-Phenotype (%) [5]: 4% and 8% | Population Mitotic Cells (%) [5]: 30% and 24% | Population Normal (%) [5]: 100% and 99% | Population Pyknosed Nuclei (%) [5]: 24% | Population Tubulin-Different-Phenotype (%) [5]: 72% and 41% | Population Apoptotic (%) [6]: 92% and 100% | Population Healthy Nuclei (%) [6]: 21% and 26% | Population Hoechst High Intensity Objects (%) [6]: 0% | Population Membrane Permeable-Phenotype (%) [6]: 52% and 22% | Population Mitochondria Different-Phenotype (%) [6]: 63% and 55% | Population Mitotic Cells (%) [6]: 7% and 0% | Population Normal (%) [6]: 99% and 100% | Population Pyknosed Nuclei (%) [6]: 67% and 38% | Population Tubulin-Different-Phenotype (%) [6]: 86% and 66%

COCCNC1CCC(Nc2cc(-c3csc(NCC4(C#N)CCOCC4)n3)c(Cl)cn2)CC1 (stereo unspecified)
Population Apoptotic (%) [1]: 45% and 87% | Population Fragmented Nuclei (%) [1]: 17% and 9% | Population Healthy Nuclei (%) [1]: 34% and 40% | Population Hoechst High Intensity Objects (%) [1]: 0% | Population Mitochondria Different-Phenotype (%) [1]: 7% | Population Normal (%) [1]: 100% and 99% | Population Pyknosed Nuclei (%) [1]: 48% and 49% | Population Tubulin-Different-Phenotype (%) [1]: 57% and 58% | Population Apoptotic (%) [2]: 83% and 89% | Population Fragmented Nuclei (%) [2]: 10% | Population Hoechst High Intensity Objects (%) [2]: 2% and 1% | Population Mitochondria Different-Phenotype (%) [2]: 40% and 66% | Population Mitotic Cells (%) [2]: 16% and 10% | Population Normal (%) [2]: 97% and 98% | Population Pyknosed Nuclei (%) [2]: 40% and 78% | Population Tubulin-Different-Phenotype (%) [2]: 50% | Population Apoptotic (%) [3]: 59% and 94% | Population Fragmented Nuclei (%) [3]: 13% and 9% | Population Healthy Nuclei (%) [3]: 25% and 26% | Population Hoechst High Intensity Objects (%) [3]: 0% and 3% | Population Membrane Permeable-Phenotype (%) [3]: 0% and 14% | Population Mitochondria Different-Phenotype (%) [3]: 0% and 11% | Population Normal (%) [3]: 100% and 96% | Population Pyknosed Nuclei (%) [3]: 61% and 63% | Population Tubulin-Different-Phenotype (%) [3]: 55% | Population Apoptotic (%) [4]: 91% | Population Fragmented Nuclei (%) [4]: 9% and 6% | Population Hoechst High Intensity Objects (%) [4]: 2% and 3% | Population Membrane Permeable-Phenotype (%) [4]: 0% and 20% | Population Mitochondria Different-Phenotype (%) [4]: 33% and 58% | Population Mitotic Cells (%) [4]: 8% | Population Normal (%) [4]: 97% and 96% | Population Pyknosed Nuclei (%) [4]: 84% and 60% | Population Tubulin-Different-Phenotype (%) [4]: 66% and 52% | Population Apoptotic (%) [5]: 98% and 78% | Population Fragmented Nuclei (%) [5]: 11% and 16% | Population Healthy Nuclei (%) [5]: 7% and 9% | Population Hoechst High Intensity Objects (%) [5]: 5% and 0% | Population Membrane Permeable-Phenotype (%) [5]: 53% and 66% | Population Mitochondria Different-Phenotype (%) [5]: 38% and 66% | Population Normal (%) [5]: 94% and 100% | Population Pyknosed Nuclei (%) [5]: 81% and 74% | Population Tubulin-Different-Phenotype (%) [5]: 69% and 100% | Population Apoptotic (%) [6]: 100% and 94% | Population Fragmented Nuclei (%) [6]: 9% and 5% | Population Healthy Nuclei (%) [6]: 6% and 16% | Population Hoechst High Intensity Objects (%) [6]: 2% and 3% | Population Membrane Permeable-Phenotype (%) [6]: 66% and 40% | Population Mitochondria Different-Phenotype (%) [6]: 66% and 80% | Population Mitotic Cells (%) [6]: 0% and 5% | Population Normal (%) [6]: 97% and 96% | Population Pyknosed Nuclei (%) [6]: 83% and 78% | Population Tubulin-Different-Phenotype (%) [6]: 66% and 72%

C[C@H](N)Cn1ccc2cc(F)c(Cl)cc21.O=C(O)/C=C/C(=O)O
Population Apoptotic (%) [1]: 47% and 66% | Population Fragmented Nuclei (%) [1]: 4% and 8% | Population Healthy Nuclei (%) [1]: 87% and 84% | Population Hoechst High Intensity Objects (%) [1]: 0% | Population Membrane Permeable-Phenotype (%) [1]: 0% | Population Mitochondria Different-Phenotype (%) [1]: 0% | Population Mitotic Cells (%) [1]: 52% and 33% | Population Normal (%) [1]: 99% and 100% | Population Pyknosed Nuclei (%) [1]: 8% and 6% | Population Tubulin-Different-Phenotype (%) [1]: 94% and 44% | Population Apoptotic (%) [2]: 40% and 50% | Population Fragmented Nuclei (%) [2]: 5% and 12% | Population Healthy Nuclei (%) [2]: 88% and 75% | Population Hoechst High Intensity Objects (%) [2]: 0% | Population Membrane Permeable-Phenotype (%) [2]: 1% and 8% | Population Mitochondria Different-Phenotype (%) [2]: 1% and 0% | Population Mitotic Cells (%) [2]: 60% and 50% | Population Normal (%) [2]: 99% and 100% | Population Pyknosed Nuclei (%) [2]: 6% and 12% | Population Tubulin-Different-Phenotype (%) [2]: 62% and 37% | Population Apoptotic (%) [3]: 100% and 62% | Population Fragmented Nuclei (%) [3]: 6% and 1% | Population Healthy Nuclei (%) [3]: 91% and 90% | Population Hoechst High Intensity Objects (%) [3]: 0% | Population Membrane Permeable-Phenotype (%) [3]: 0% | Population Mitochondria Different-Phenotype (%) [3]: 0% | Population Normal (%) [3]: 100% and 99% | Population Pyknosed Nuclei (%) [3]: 2% and 7% | Population Tubulin-Different-Phenotype (%) [3]: 54% and 88% | Population Apoptotic (%) [4]: 42% and 80% | Population Fragmented Nuclei (%) [4]: 3% and 9% | Population Healthy Nuclei (%) [4]: 89% and 78% | Population Hoechst High Intensity Objects (%) [4]: 0% | Population Membrane Permeable-Phenotype (%) [4]: 1% and 3% | Population Mitochondria Different-Phenotype (%) [4]: 1% and 0% | Population Mitotic Cells (%) [4]: 57% and 20% | Population Normal (%) [4]: 99% and 100% | Population Pyknosed Nuclei (%) [4]: 6% and 12% | Population Tubulin-Different-Phenotype (%) [4]: 73% and 31% | Population Apoptotic (%) [5]: 54% and 34% | Population Fragmented Nuclei (%) [5]: 5% and 2% | Population Healthy Nuclei (%) [5]: 83% and 90% | Population Hoechst High Intensity Objects (%) [5]: 0% | Population Membrane Permeable-Phenotype (%) [5]: 0% and 1% | Population Mitochondria Different-Phenotype (%) [5]: 0% | Population Mitotic Cells (%) [5]: 45% and 65% | Population Normal (%) [5]: 100% | Population Pyknosed Nuclei (%) [5]: 11% and 7% | Population Tubulin-Different-Phenotype (%) [5]: 69% and 92% | Population Apoptotic (%) [6]: 50% and 52% | Population Fragmented Nuclei (%) [6]: 10% and 5% | Population Healthy Nuclei (%) [6]: 75% and 89% | Population Hoechst High Intensity Objects (%) [6]: 0% | Population Membrane Permeable-Phenotype (%) [6]: 1% | Population Mitochondria Different-Phenotype (%) [6]: 0% | Population Mitotic Cells (%) [6]: 50% and 47% | Population Normal (%) [6]: 100% | Population Pyknosed Nuclei (%) [6]: 13% and 5% | Population Tubulin-Different-Phenotype (%) [6]: 55% and 81%
